Laboratory results reported in ChEMBL document CHEMBL4118188, “A small diversity library of α-methyl amide analogs of sulindac for probing anticancer structure-activity relationships” (Bioorg Med Chem Lett, 2018).

Key:
MDA-MB-231 = assay: Growth inhibition of human MDA-MB-231 cells measured after 96 hrs by Celltiter-Glo reagent based assay; assay type: functional; conditions: MDA-MB-231, 96 h
HT-29 = assay: Growth inhibition of human HT-29 cells measured after 72 hrs by Celltiter-Glo reagent based assay; assay type: functional; conditions: HT-29, 72 h
PC-3 = assay: Growth inhibition of human PC3 cells measured after 72 hrs by Celltiter-Glo reagent based assay; assay type: functional; conditions: PC-3, 72 h
REH = assay: Growth inhibition of human REH cells measured after 72 hrs by CellTiter-Glo reagent based assay; assay type: functional, cell-based; conditions: Homo sapiens, REH, 72 h; read-out: EC50
How it was run: (§1)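 Cell line sources: Raji is a Burkitt's lymphoma line (FAB L3); Jurkat E6-1 is an acute T-cell leukemia line; REH is a patient-derived precursor B-cell ALL line expressing only wild-type MLL and wild-type AF4; 697 was established from bone marrow of children with relapsed ALL; CPC300 derives from a mouse model of choroid plexus carcinoma.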

[1] = Growth inhibition of human NALM16 cells measured after 72 hrs by Celltiter-Glo reagent based assay; assay type: functional
[2] = Growth inhibition of mouse CPC300 cells measured after 72 hrs by Celltiter-Glo reagent based assay; assay type: functional; how it was run: as §1
Jurkat E6.1 = assay: Growth inhibition of human Jurkat E6-1 cells measured after 72 hrs by Celltiter-Glo reagent based assay; assay type: functional, cell-based; conditions: jurkat e6.1; how it was run: as §1
BJ = assay: Growth inhibition of human BJ cells after 72 hrs by CellTiter-Glo reagent based assay; assay type: cell-based
697 = assay: Growth inhibition of human 697 cells after 72 hrs by CellTiter-Glo reagent based assay; assay type: functional, cell-based; conditions: 697; how it was run: as §1

Compound	CC50 (MDA-MB-231) [µM]	CC50 (HT-29) [µM]	CC50 (PC-3) [µM]	further results
CCN(CCN(C)C)C(=O)C(C)C1=C(C)/C(=C/c2ccc([S+](C)[O-])cc2)c2ccc(F)cc21 (centres undefined)	32	9.51	28.1	–
COC(=O)[C@H](Cc1c[nH]cn1)NC(=O)C(C)C1=C(C)/C(=C/c2ccc([S+](C)[O-])cc2)c2ccc(F)cc21 (some centres undefined)	> 50	> 50	> 50	–
CCNCCN(CC)C(=O)C(C)C1=C(C)/C(=C/c2ccc(SC)cc2)c2ccc(F)cc21 (centres undefined)	2.51	1.3	3.26	–
CSc1ccc(/C=C2/C(C)=C(C(C)C(=O)NCc3ccco3)c3cc(F)ccc32)cc1 (centres undefined)	26.1	11.2	23.5	–
CC1=C(C(C)C(=O)N2CCC(N3CCCCC3)CC2)c2cc(F)ccc2/C1=C\c1ccc([S+](C)[O-])cc1 (centres undefined)	> 50	48.4	> 50	–
CNCCCN(C)C(=O)C(C)C1=C(C)/C(=C/c2ccc(SC)cc2)c2ccc(F)cc21 (centres undefined)	3.83	1.98	4.96	–
CNCCN(C)C(=O)C(C)C1=C(C)/C(=C/c2ccc([S+](C)[O-])cc2)c2ccc(F)cc21 (centres undefined)	> 50	10.7	27.9	–
CC1=C(C(C)C(=O)NCCN2CCNCC2)c2cc(F)ccc2/C1=C\c1ccc([S+](C)[O-])cc1 (centres undefined)	> 50	> 50	> 50	–
CSc1ccc(/C=C2/C(C)=C(CC(=O)NCCN(C)C)c3cc(F)ccc32)cc1	2.67	0.65	3.12	–
CC1=C(C(C)C(=O)N(CCCNC(C)C)C(C)C)c2cc(F)ccc2/C1=C\c1ccc([S+](C)[O-])cc1 (centres undefined)	23	7.13	15.7	–
COC(=O)[C@H](Cc1c[nH]cn1)NC(=O)C(C)C1=C(C)/C(=C/c2ccc(SC)cc2)c2ccc(F)cc21 (some centres undefined)	12.7	6.62	14.4	–
CCN(CC)CCN(CC)C(=O)C(C)C1=C(C)/C(=C/c2ccc(SC)cc2)c2ccc(F)cc21 (centres undefined)	5.98	2.31	6.59	–
CSc1ccc(/C=C2/C(C)=C(C(C)C(=O)N(C)CCN(C)C(=O)[C@@H](N)C(C)C)c3cc(F)ccc32)cc1 (some centres undefined)	3.86	2.22	4.83	–
CC1=C(C(C)C(=O)NCc2ccco2)c2cc(F)ccc2/C1=C\c1ccc([S+](C)[O-])cc1 (centres undefined)	> 50	> 50	> 50	–
CC1=C(C(C)C(=O)N2CCC[C@H]2CN2CCCC2)c2cc(F)ccc2/C1=C\c1ccc([S+](C)[O-])cc1 (some centres undefined)	32	7.82	24.4	–
CCN(CC)CCCNC(=O)C(C)C1=C(C)/C(=C/c2ccc([S+](C)[O-])cc2)c2ccc(F)cc21 (centres undefined)	> 50	15.5	> 50	–
CCN(CC)CCN(C)C(=O)C(C)C1=C(C)/C(=C/c2ccc([S+](C)[O-])cc2)c2ccc(F)cc21 (centres undefined)	> 50	5.83	29.3	–
COc1cc(/C=C2/C(C)=C(C(C)C(=O)NCc3ccco3)c3cc(F)ccc32)cc(OC)c1OC (centres undefined)	5.51	2.88	3.88	–
CC1=C(C(C)C(=O)NCc2ccccc2)c2cc(F)ccc2/C1=C\c1ccc([S+](C)[O-])cc1 (centres undefined)	26	17.2	15.7	–
CCNCCCN(CC)C(=O)C(C)C1=C(C)/C(=C/c2ccc(SC)cc2)c2ccc(F)cc21 (centres undefined)	3.97	2.01	4.6	–
CSc1ccc(/C=C2/C(C)=C(C(C)C(=O)NCCN3CCCCC3)c3cc(F)ccc32)cc1 (centres undefined)	5.32	2.03	5.06	–
CCN(CC)CCN(C)C(=O)C(C)C1=C(C)/C(=C/c2ccc(SC)cc2)c2ccc(F)cc21 (centres undefined)	6.71	2.22	7.27	–
CSc1ccc(/C=C2/C(C)=C(C(C)C(=O)N3CCC(N4CCCCC4)CC3)c3cc(F)ccc32)cc1 (centres undefined)	4.3	1.89	4.36	–
CSc1ccc(/C=C2/C(C)=C(C(C)C(=O)NCCCN(C)C)c3cc(F)ccc32)cc1 (centres undefined)	6.42	2.58	7.24	–
CC1=C(C(C)C(=O)N(C)CCCN(C)C)c2cc(F)ccc2/C1=C\c1ccc([S+](C)[O-])cc1 (centres undefined)	> 50	16.6	> 50	–
CC1=C(C(C)C(=O)N2CCN(CCCN(C)C)CC2)c2cc(F)ccc2/C1=C\c1ccc([S+](C)[O-])cc1 (centres undefined)	> 50	32	> 50	–

Compound	CC50 (MDA-MB-231) [µM]	CC50 (HT-29) [µM]	CC50 (PC-3) [µM]	further results
CCN1CCC[C@H]1CNC(=O)C(C)C1=C(C)/C(=C/c2ccc(SC)cc2)c2ccc(F)cc21 (some centres undefined)	3.49	1.1	4.24	–
COc1cc(/C=C2/C(C)=C(C(C)C(=O)N3CCN(CCCN(C)C)CC3)c3cc(F)ccc32)cc(OC)c1OC (centres undefined)	7.34	3.69	9.61	–
CC1=C(C(C)C(=O)NCCN(C)C)c2cc(F)ccc2/C1=C\c1ccc([S+](C)[O-])cc1 (centres undefined)	> 50	12.7	> 50	–
CC1=C(C(C)C(=O)N(C)CCN(C)C(=O)[C@@H](N)C(C)C)c2cc(F)ccc2/C1=C\c1ccc([S+](C)[O-])cc1 (some centres undefined)	47.6	26	28.8	–
CC1=C(C(C)C(=O)N(C)CCN(C)C(=O)[C@@H]2CCCN2)c2cc(F)ccc2/C1=C\c1ccc([S+](C)[O-])cc1 (some centres undefined)	> 50	20.1	27.9	–
CCNCCN(CC)C(=O)C(C)C1=C(C)/C(=C/c2ccc([S+](C)[O-])cc2)c2ccc(F)cc21 (centres undefined)	27.9	9.99	26.3	–
CSc1ccc(/C=C2/C(C)=C(C(C)C(=O)NCc3ccccc3)c3cc(F)ccc32)cc1 (centres undefined)	> 50	22.9	> 50	–
CCN(CC)CCNC(=O)C(C)C1=C(C)/C(=C/c2ccc([S+](C)[O-])cc2)c2ccc(F)cc21 (centres undefined)	36.6	11.1	40	–
CC1=C(C(C)C(=O)NCCN2CCCCC2)c2cc(F)ccc2/C1=C\c1ccc([S+](C)[O-])cc1 (centres undefined)	39.3	9.67	36.3	–
CCN1CCC[C@H]1CNC(=O)C(C)C1=C(C)/C(=C/c2ccc([S+](C)[O-])cc2)c2ccc(F)cc21 (some centres undefined)	24.9	9.35	41.5	–
CNCCCN(C)C(=O)C(C)C1=C(C)/C(=C/c2ccc([S+](C)[O-])cc2)c2ccc(F)cc21 (centres undefined)	36.8	10.5	33.7	–
CNCCN(C)C(=O)C(C)C1=C(C)/C(=C/c2ccc(SC)cc2)c2ccc(F)cc21 (centres undefined)	3.21	1.31	4.06	–
CCN(CC)CCN(CC)C(=O)C(C)C1=C(C)/C(=C/c2ccc([S+](C)[O-])cc2)c2ccc(F)cc21 (centres undefined)	23.5	4.45	19.7	–
CC1=C(C(C)C(=O)N(C)CCN(C)C)c2cc(F)ccc2/C1=C\c1ccc([S+](C)[O-])cc1 (centres undefined)	> 50	11.8	44.6	–
CC1=C(C(C)C(=O)NCCN2CCCC2)c2cc(F)ccc2/C1=C\c1ccc([S+](C)[O-])cc1 (centres undefined)	39.2	13.7	31.9	–
CSc1ccc(/C=C2/C(C)=C(C(C)C(=O)N3CCC[C@H]3CN3CCCC3)c3cc(F)ccc32)cc1 (some centres undefined)	3.57	0.84	3.93	EC50 (REH): 11 µM; EC50 [1]: Not Active; EC50 [2]: Not Active; EC50 (Jurkat E6.1): Not Active; EC50 (BJ): > 7.57 µM; EC50 697: Not Active
CC1=C(C(C)C(=O)N2CCN(c3ccncc3)CC2)c2cc(F)ccc2/C1=C\c1ccc([S+](C)[O-])cc1 (centres undefined)	19.6	4.99	10.5	–
CC1=C(C(C)C(=O)N(CCNC(C)C)C(C)C)c2cc(F)ccc2/C1=C\c1ccc([S+](C)[O-])cc1 (centres undefined)	21.3	8.06	15.2	–
CCNCCCN(CC)C(=O)C(C)C1=C(C)/C(=C/c2ccc([S+](C)[O-])cc2)c2ccc(F)cc21 (centres undefined)	25.6	6.98	24.8	–
CSc1ccc(/C=C2/C(C)=C(C(C)C(=O)N(C)CCN(C)C(=O)C3CCCN3)c3cc(F)ccc32)cc1 (single isomer, unassigned)	3.99	2.06	5.21	–
COC(=O)[C@@H](Cc1c[nH]cn1)NC(=O)C(C)C1=C(C)/C(=C/c2ccc(SC)cc2)c2ccc(F)cc21 (some centres undefined)	15	10.7	16.8	–
CSc1ccc(/C=C2/C(C)=C(C(C)C(=O)N(C)CCN(C)C)c3cc(F)ccc32)cc1 (centres undefined)	3.66	1.43	5.55	–
CC1=C(C(C)C(=O)NCCCN(C)C)c2cc(F)ccc2/C1=C\c1ccc([S+](C)[O-])cc1 (centres undefined)	> 50	22.5	> 50	–
CC1=C(C(C)C(=O)N2CCN(CCN(C)C)CC2)c2cc(F)ccc2/C1=C\c1ccc([S+](C)[O-])cc1 (centres undefined)	> 50	38.4	50	–
CSc1ccc(/C=C2/C(C)=C(C(C)C(=O)N3CCN(CCCN(C)C)CC3)c3cc(F)ccc32)cc1 (centres undefined)	3.06	1.5	4.14	–
